In ChEMBL document CHEMBL4715702, “Overcoming multidrug resistance by targeting mitochondria with NO-donating doxorubicins” (Bioorg Med Chem, 2016):
The source made the active and inactive calls. No cut-off for these calls is given here.

Experiments:
[1] = Prodrug release in doxrubicin-resistant human HT-29 cells assessed as increase in NO level by measuring induction of P-glycoprotein nitration in mitochondria at 5 uM incubated for 24 hrs by western blot analysis; details: ht-29, 24 h
Procedure, shortened: (§1)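 Cells 24 h with 5 µmol/L compound. Mitochondrial extracts, 10 µg protein, run on SDS-PAGE and probed for Pgp, porin as loading control; nitration detected by Western blot with peroxidase secondary and chemiluminescence. Representative of three experiments.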

H9c2 = experiment: Cardiotoxicity against rat H9c2 cells assessed as LDH release at 5 uM incubated for 24 hrs; type: toxicity, cell-based; details: h9c2, 24 h
Procedure, shortened: (§2)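 Extracellular medium spun 12,000 × g 5 min; cells detached, sonicated in 82.3 mmol/L triethanolamine phosphate-HCl pH 7.6. LDH activity read in medium and lysate at 340 nm over 6 min, as µmol NADH oxidized/min/dish; extracellular LDH given as % of total dish activity. Compounds from DMSO stock, 5 µM final, 1% DMSO; controls 1% DMSO. Triplicate, mean ± SD.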

[2] = Prodrug release in human HT-29 cells assessed as increase in NO level by measuring induction of P-glycoprotein nitration in mitochondria at 5 uM incubated for 24 hrs by western blot analysis; details: ht-29, 24 h; procedure, shortened: as §1
[3] = Stability of the compound assessed as human serum esterase-mediated compound hydrolysis by measuring half life at 100 uM by RP-HPLC analysis; type: ADME, cell-free
Procedure, shortened: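 Compound from 10 mM DMSO stock added to human male AB serum preheated to 37 °C, 100 µM final, incubated at 37 ± 0.5 °C. Aliquots deproteinized with acetonitrile/0.1% HCOOH, centrifuged, filtered. Parent and degradation products quantified by RP-HPLC (234 and 480 nm) against 1–100 µM calibration. At least triplicate.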

HT-29 [4] = experiment: Induction of apoptosis in human HT29 cells assessed as activation of caspase 3 using DEVD-AMC substrate at 5 uM incubated for 24 hrs by fluorescence based assay; type: functional, cell-based
Procedure, shortened: (§3)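 Cells 24 h in 5 µmol/L compound or fresh medium, lysed in HEPES/KOH buffer pH 7.5. 20 µg lysate incubated 1 h at 37°C with 20 µmol/L LEHD-AMC (caspase 9) or DEVD-AMC (caspase 3) in HEPES/CHAPS/sucrose/DTT buffer pH 7.5. Stopped with ice-cold 0.1% TCA; AMC fluorescence ex 380/em 460 nm, converted to nmol AMC/µg protein via AMC standards. Triplicate.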

HT-29 [5] = experiment: Induction of apoptosis in doxorubicin-resistant human HT29 cells assessed as activation of caspase 9 using LEHD-AMC substrate at 5 uM incubated for 24 hrs by fluorescence based assay; type: functional, cell-based; procedure, shortened: as §3
[6] = Prodrug release in human HT-29 cells assessed as increase in NO level by measuring plasma membrane associated MRP1/BCRP nitration mediated drug uptake at 5 uM incubated for 24 hrs by spectrofluorometric analysis; type: ADME, cell membranes; details: ht-29, 24 h
Procedure, shortened: (§4)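 Cells 24 h with 5 µmol/L compound; DOXO in whole-cell lysates measured fluorimetrically (ex 475/em 553 nm), cell-free blank subtracted, converted to nmol DOXO/mg protein by calibration curve. Triplicate, mean ± SD.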

[7] = Prodrug release in human HT-29 cells assessed as increase in NO level by measuring nitrite release at 5 uM incubated for 24 hrs by spectrophotometric analysis; type: ADME, cell-based; details: ht-29, 24 h
Procedure, shortened: (§5)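 After 24 h culture with 5 µmol/L compound, medium mixed 1:1 with Griess reagent, 10 min 37°C in dark, absorbance 540 nm. Cell-free blank subtracted; nitrite expressed as nmol/mg cell protein. HT29/dx maintained in 200 nmol/L DOXO. Triplicate, mean ± SD (n = 3).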

HT-29 [8] = experiment: Induction of apoptosis in human HT29 cells assessed as activation of caspase 9 using LEHD-AMC substrate at 5 uM incubated for 24 hrs by fluorescence based assay; type: functional, cell-based; procedure, shortened: as §3
HT-29 [9] = experiment: Upregulation of iNOS protein expression in human HT-29 cells; type: functional, cell-based
Procedure, shortened: (§6)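 HT29 and HT29/dx cells incubated 24 h with compound or fresh medium; lysed in MLB buffer pH 7.5, sonicated, centrifuged 13,000 x g 10 min 4°C; iNOS detected in whole-cell lysate by Western blotting.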

HT-29 [10] = experiment: Cytotoxicity against doxorubicin-resistant human HT-29 cells assessed as LDH release at 5 uM incubated for 24 hrs; type: functional, cell-based; procedure, shortened: as §2
[11] = Prodrug release in doxorubicin-resistant human HT-29 cells assessed as increase in NO level by measuring nitrite release at 5 uM incubated for 24 hrs by spectrophotometric analysis; type: ADME, cell-based; details: ht-29, 24 h; procedure, shortened: as §5
[12] = Prodrug release in human HT-29 cells assessed as increase in NO level by measuring mitochondria associated MRP1/BCRP/P-gp nitration mediated drug uptake at 5 uM incubated for 24 hrs by spectrofluorometric analysis; type: ADME; details: ht-29, 24 h
Procedure, shortened: (§7)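 Cells 24 h with 5 µmol/L compound; mitochondrial fractions isolated (porin check by immunoblot), DOXO measured fluorimetrically (ex 475/em 553 nm) with blank subtraction and calibration curve; expressed as nmol DOXO/mg mitochondrial protein. Triplicate, mean ± SD.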

HT-29 [13] = experiment: Induction of apoptosis in doxorubicin-resistant human HT29 cells assessed as activation of caspase 3 using DEVD-AMC substrate at 5 uM incubated for 24 hrs by fluorescence based assay; type: functional, cell-based; procedure, shortened: as §3
HT-29 [14] = experiment: Upregulation of iNOS protein expression in doxorubicin-resistant human HT-29 cells; type: functional, cell-based; procedure, shortened: as §6
HT-29 [15] = experiment: Cytotoxicity against human HT-29 cells assessed as LDH release at 5 uM incubated for 24 hrs; type: functional, cell-based; procedure, shortened: as §2
[16] = Prodrug release in doxorubicin-resistant human HT-29 cells assessed as increase in NO level by measuring induction of P-glycoprotein nitration in plasma membrane at 5 uM incubated for 24 hrs by western blot analysis; type: cell membranes, Cell membrane; details: ht-29, 24 h
Procedure, shortened: (§8)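 Cells 24 h with 5 µmol/L compound. Plasma-membrane proteins isolated by surface biotinylation, 50 µg run on SDS-PAGE, probed for Pgp with pancadherin loading control; nitration detected by Western blot, peroxidase secondary and chemiluminescence. Representative of three experiments.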

[17] = Prodrug release in human HT-29 cells assessed as increase in NO level by measuring induction of P-glycoprotein nitration in plasma membrane at 5 uM incubated for 24 hrs by western blot analysis; type: cell membranes, Cell membrane; details: ht-29, 24 h; procedure, shortened: as §8
[18] = Prodrug release in doxorubicin-resistant human HT-29 cells assessed as increase in NO level by measuring plasma membrane associated MRP1/BCRP nitration mediated drug uptake at 5 uM incubated for 24 hrs by spectrofluorometric analysis; type: ADME, cell membranes; details: ht-29, 24 h; procedure, shortened: as §4
[19] = Prodrug release in doxorubicin-resistant human HT-29 cells assessed as increase in NO level by measuring mitochondria associated MRP1/BCRP/P-gp nitration mediated drug uptake at 5 uM incubated for 24 hrs by spectrofluorometric analysis; type: ADME; details: ht-29, 24 h; procedure, shortened: as §7

- Activity [1]: Active
- Activity [2]: Active
- half-life at 100 µM [3]: 21.7 h
- Drug uptake [6]: Active
- Drug metabolism [7]: Metabolite_Detected
- Drug metabolism [11]: Metabolite_Detected
- Drug uptake [12]: Active
- Activity [16]: Not Active
- Activity [17]: Not Active
- Drug uptake [18]: Active
- Drug uptake [19]: Active
Structure (SMILES): COc1cccc2c1C(=O)c1c(O)c3c(c(O)c1C2=O)C[C@@](O)(C(=O)COC(=O)C(C)(C)CO[N+](=O)[O-])C[C@@H]3O[C@H]1C[C@H](N)[C@H](O)[C@H](C)O1.Cl
- Activity (H9c2): Non-Toxic
- Activity (HT-29 [4]): Active
- Activity (HT-29 [5]): Active
- Activity (HT-29 [8]): Active
- Activity (HT-29 [9]): Active
- Activity (HT-29 [10]): Active
- Activity (HT-29 [13]): Active
- Activity (HT-29 [14]): Active
- Activity (HT-29 [15]): Active
